A selection: hits, their analogues and other compounds. The true share with any hit is near 4.9%.
STAT1 blocker = STAT1 signaling inhibition; AID 920; NIH 3T3 STAT1-luciferase reporter, IFN-gamma, luminescence; inhibition, % at 5.5 µM; 200,000 compounds, 0.35% hits;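 active means inhibition above a set limit, the mean inhibition across all tested compounds plus 3 SD, cut at about 34% in these data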;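 further: 0% = IFN-gamma with DMSO and 100% = IFN-gamma with 300 µM nifuroxazide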
STAT3 activator = STAT3 signaling activation; AID 871; U3A cells, IL-6 STAT3-luciferase reporter, luminescence; 100% = signal with IL-6 EC80 alone; 190,000 compounds, 0.91% hits; activation (% of control), % at 5.6 µM;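 active means activation above the screen-wide mean of compound activation plus 3 SD, cut at about 130% in these data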;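 further: 0% = background luminescence of wells with medium and substrate only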
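Material: human STAT1-deficient U3A cells with stable STAT3-luciferase reporter / Probe or stimulus: IL-6 stimulus at 33 ng/mL final / Schedule: 1 h compound pre-exposure, 6 h IL-6 stimulation, 37 °C / Technique: luminescence / Read-out basis: percent of IL-6-only median luminescence / Control set: IL-6-only high control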
NF-kB neuron act = compounds increasing NF-kB expression in human neuronal cells | NF-kB reporter expression; stronger effect = higher value | fold change at 12.5 µM | 190,000 compounds, 1.6% hits; in the data active means fold change above about 3.3
STAT3 inh-1 = STAT3 signaling inhibition; U3A cells, IL-6 STAT3-luciferase reporter, luminescence; host cell line lacks STAT1; inhibition, % at 5.5 µM; 190,000 compounds, 0.89% hits;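 active means inhibition above the mean inhibition across all screened compounds plus 3 SD, cut at about 44% in these data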;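 further: 0% = DMSO only wells and 100% = 100 µM nifuroxazide control wells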
STAT1 activator = STAT1 signaling activation | NIH 3T3 STAT1-luciferase reporter, IFN-gamma, luminescence; 100% = IFN-gamma alone, no compound | activation (% of control), % at 5.5 µM | 200,000 compounds, 2.6% hits | AID 932;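 active means activation above the screen-wide mean activation plus 3 SD, cut at about 130% in these data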;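 further: raw ratio to IFN-gamma control signal so 100% means no change and 0% no light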
APP 5'UTR act = APP 5'UTR luciferase reporter activation; activation, % at 2 µM; SH-SY5Y APP 5'UTR luciferase reporter, luminescence; zero percent = DMSO vehicle wells; 190,000 compounds, 1% hits;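 active means activation above a set limit, based on mean plus 3 SD of controls, cut at about 140% in these data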
STAT3 inh-2 = confirmation of STAT3 signaling inhibitors. AID 1265. 1,200 compounds, 45% hits. shares compounds with STAT3 inh-1. inhibition, % at 5.7 µM. U3A cells, IL-6 STAT3 luciferase reporter, luminescence; cell line lacks STAT1;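 active means inhibition above the hit cutoff computed for the primary STAT3 screen, cut at about 44% in these data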;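 further: 0% = IL-6 plus DMSO and 100% = IL-6 plus nifuroxazide control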
NFkB inh STAT3ct = inhibits NF-kappaB, counter-screen to STAT3 inhibitors. HEK293T NF-kB luciferase reporter, TNF-alpha induced. shares compounds with STAT3 inh-1. inhibition, % at 5.7 µM. 1,200 compounds, 36% hits;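 active means inhibition above the mean of solvent-only control wells plus 3 SD, cutoff set per campaign, cut at about 13% in these data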;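 further: 0% = TNF-alpha with DMSO and 100% = TNF-alpha with MG high control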
STAT1 inh STAT3c = STAT1 inhibition in STAT3 inhibitor counter-screen; AID 1317; NIH 3T3 STAT1-luciferase reporter, IFN-gamma induced, luminescence; shares compounds with STAT3 inh-1; 1,200 compounds, 27% hits; inhibition, % at 5.7 µM;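 active means inhibition above the mean plus 3 SD of solvent-only control wells, limit set per screening run, cut at about 16% in these data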;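 further: 0% = DMSO with IFN-gamma and 100% = nifuroxazide control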
An asterisk follows results filed as active; / = no result given; ! = a repeat was not active.

SMILES	STAT1 blocker	STAT3 activator	NF-kB neuron act	STAT3 inh-1	STAT1 activator	APP 5'UTR act	STAT3 inh-2	NFkB inh STAT3ct	STAT1 inh STAT3c
COc1ccc(CNC(=O)Cc2nn(C)c(=O)c3ccccc23)cc1	27	59	0.78	51*	75	-12	48*	13*	25*
COCc1c(C(=O)N/N=C/c2cccc3ccccc23)nnn1-c1nonc1N	-9	89	1.1	15	106	-9	/	/	/
CC(=O)Nc1ccc(Nc2cc(C)nc3c(-c4ccccc4)cnn23)cc1	-56	55	0.76	55*	150*	165*	-2	-57	-150
N=c1c2c(n(Cc3ccc(Br)cc3)c3c1CCC3)CCCC2	19	48	0.86	63*	83	3	49*	1	22*
CC(c1ccco1)N(C(=O)c1ccccc1NS(=O)(=O)c1ccc(Cl)c([N+](=O)[O-])c1)c1ccccn1 (configuration not stated)	18	100	1.4	0	84	-3	/	/	/
COc1ccc(Cn2c(=O)[nH]c3cc(C(=O)N4CCN(Cc5ccccc5)CC4)ccc3c2=O)cc1	2	50	0.89	64*	98	4	56*	16*	-7
O=C(NCCC1=CCCCC1)c1ccc(Cl)cc1	0	64	5.5*	47*	99	228*	4	-28	-113
COc1cccc(CNC(=O)c2cc3c(C)nc4ccccc4c3o2)c1	14	68	0.41	46*	88	-11	23	-2	2
CC(=O)Oc1c(Cl)cc(Cl)cc1/C=C/c1ccc2ccccc2n1	-1	111	1.6	-13	100	2	/	/	/
CSc1nnc(-c2ccco2)c(-c2ccco2)n1	1	105	1.1	-3	99	-14	/	/	/
O=C(CSc1nnc(Cn2nnc3ccccc32)o1)N(Cc1ccc(F)cc1)c1ccccc1	20	37	0.83	76*	82	-4	72*	24*	19*
CCc1ccc(NC(=O)c2cc(C)on2)cc1	-17	63	5.8*	49*	115	200*	12	-34	-87
Oc1ccc(CN2CCN(c3ccccc3)CC2)c2cccnc12	2	112	0.85	-11	93	7	/	/	/
COC(=O)c1sccc1NC(=O)Cn1nnc(-c2ccccc2C)n1	-4	94	0.94	10	102	8	/	/	/
Cc1c(NS(=O)(=O)c2ccc3c(c2)Cc2ccccc2-3)c(=O)n(-c2ccccc2)n1C	-3	104	0.92	1	102	4	/	/	/
O=C(/C=C/c1ccc(Cl)cc1Cl)Nc1cccc(S(=O)(=O)NC2=NCCC2)c1	22	57	7.2*	52*	78	79	33	6	-5
Cc1ccc(-c2csc3nc(SCC(N)=O)n(Cc4ccccc4)c(=O)c23)cc1	3	108	0.41	-13	97	17	/	/	/
Cc1ccc(OC(=O)c2ccc3nc(C)sc3c2)cc1	24	52	2.5	57*	78	82	-12	-27	-49
COCCNC(=O)C(c1cccs1)N(C(=O)Cn1nnc2ccccc21)c1ccccc1 (configuration not stated)	-6	103	0.95	2	105	23	/	/	/
N#Cc1nc(-c2ccc(OCc3ccccc3)cc2)oc1NCc1ccco1	7	95	1.1	10	94	1	/	/	/
N/C(=N\OC(=O)c1ccc(Cl)cc1)c1ccccn1	4	31	3.5*	87*	97	185*	12	-30	-96

Bioassay records: PubChem BioAssay, several laboratories
